We go through 167 variants from the RNAGym collection of RNA variant scans (doi:10.1002/anie.201605470).

First the molecules themselves.
B1: Osa-1-4 twister ribozyme (parent)
chain: CCGCCUAACACUGCCAAUGCCGGUCCCAAGCCCGGAUAAAAGUGGAGGGGGCGG

Variants of B1 are the subject of this data set. Put plainly: self-cleavage, relative activity (ratio to wild type); higher = more cleavage; co-transcriptional. Put shortly: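 Relative activity is the fraction cleaved divided by that of the wild-type ribozyme. The library came from a DNA template for a 54-nucleotide Oryza sativa twister ribozyme, doped at the 48 positions downstream of the cleavage site with 97 % wild-type base and 1 % of each other base. After 2 h of in vitro transcription at 37 °C with co-transcriptional self-cleavage, the RNA was reverse-transcribed with a template-switching oligonucleotide, amplified by PCR and deep-sequenced, and reads with or without upstream sequence gave the cleavage status.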
Turning to A38C G45U, the self-cleavage stood at 0.1.

On to A38C U18A, for which the self-cleavage came to 0.98.

A38C U18G: the self-cleavage is 0.81.

Turning to A38C U18C, the self-cleavage turned out to be 0.99.

Regarding A38C G51A, the self-cleavage was 0.69.

Regarding A38C G51U, the self-cleavage is 0.37.

A38C G51C: the self-cleavage is 0.09.

A38C G23U: the self-cleavage was 0.07.

On to A38C G23C, for which the self-cleavage stood at 0.04.

For A38C G23A, the self-cleavage was 0.1.

A36U U12C: the self-cleavage is 0.58.

Turning to A36U U12A, the self-cleavage was found to be 0.99.

Regarding A36U U12G, the self-cleavage stood at 0.64.

In the case of A38C U43G, the self-cleavage came out at 0.34.

With A38C U43C, the self-cleavage is 0.38.

In the case of A38C U43A, the self-cleavage stood at 0.88.

With A36U C11U, the self-cleavage was found to be 0.94.

In the case of A36U C11G, the self-cleavage was 0.72.

As to A36U C11A, the self-cleavage came to 0.87.

As for A38C U12A, the self-cleavage was 0.92.

With A38C U12G, the self-cleavage was 0.29.

Regarding A38C U12C, the self-cleavage was found to be 0.38.

Consider A38C G54C, for which the self-cleavage turned out to be 0.93.

Take A38C G54A: the self-cleavage came to 0.96.

For A38C G54U, the self-cleavage is 0.94.

As for U37G U43A, the self-cleavage was 0.93.

U37G U43C: the self-cleavage worked out at 0.52.

Regarding U37G U43G, the self-cleavage stood at 0.68.

Regarding A36G G23C, the self-cleavage worked out at 0.07.

For A36G G23U, the self-cleavage was found to be 0.13.

As to A36G G23A, the self-cleavage was determined as 0.62.

For the variant A36U C14G, the self-cleavage is 0.13.

Regarding A36U C14A, the self-cleavage is 0.07.

Turning to A36U C14U, the self-cleavage was 0.5.

As for A36U G30U, the self-cleavage amounted to 0.04.

Consider A36U G30C, for which the self-cleavage worked out at 0.06.

On to A36U G30A, for which the self-cleavage turned out to be 0.03.

In the case of A36U A40U, the self-cleavage turned out to be 0.63.

For A36U A40C, the self-cleavage stood at 0.08.

Take A36U A40G: the self-cleavage was determined as 0.84.

Regarding A36U C26U, the self-cleavage was 1.

As to A36U C26A, the self-cleavage was found to be 0.04.

For the variant A36U C26G, the self-cleavage turned out to be 0.08.

For A36G U37A, the self-cleavage stood at 1.02.

On to A36G U37G, for which the self-cleavage was determined as 1.03.

In the case of A36G U37C, the self-cleavage was 1.04.

For A38C C31U, the self-cleavage was 0.89.

For A38C C31A, the self-cleavage stood at 0.04.

As to A38C C31G, the self-cleavage was determined as 0.09.

A36U G47C: the self-cleavage came out at 0.13.

With A36U G47U, the self-cleavage was found to be 0.31.

As to A36U G47A, the self-cleavage was determined as 0.32.

A36U G50C: the self-cleavage was determined as 1.06.

For A36U G50A, the self-cleavage was determined as 0.87.

On to A36U G50U, for which the self-cleavage came out at 1.03.

Take A36G U12A: the self-cleavage stood at 0.99.

Take A36G U12G: the self-cleavage is 0.39.

Consider A36G U12C, for which the self-cleavage amounted to 0.69.

On to A38G A8U, for which the self-cleavage was determined as 0.27.

For A38G A8C, the self-cleavage was found to be 0.07.

In the case of A38G A8G, the self-cleavage stood at 0.55.

A36G G30C: the self-cleavage was 0.05.

Consider A36G G30U, for which the self-cleavage worked out at 0.05.

As to A36G G30A, the self-cleavage worked out at 0.05.

Regarding A38G A39G, the self-cleavage amounted to 0.4.

Consider A38G A39C, for which the self-cleavage came to 0.97.

Consider A36U G22C, for which the self-cleavage was determined as 0.19.

Take A36U G22U: the self-cleavage came to 0.9.

In the case of A36U G22A, the self-cleavage is 1.05.

As to A38C C52G, the self-cleavage stood at 1.03.

With A38C C52A, the self-cleavage is 1.

As for A38C C52U, the self-cleavage was found to be 1.03.

As to A36U U18A, the self-cleavage was determined as 0.97.

For A36U U18G, the self-cleavage was 0.88.

In the case of A36U U18C, the self-cleavage was 0.98.

Regarding A36U G54U, the self-cleavage turned out to be 1.02.

In the case of A36U G54C, the self-cleavage is 0.96.

Consider A36U G54A, for which the self-cleavage is 1.01.

As to A36U G44C, the self-cleavage is 1.03.

Turning to A36U G44U, the self-cleavage amounted to 0.96.

A36U G44A: the self-cleavage worked out at 0.97.

Regarding A38C C15A, the self-cleavage came out at 0.31.

For the variant A38C C15U, the self-cleavage came to 0.57.

With A38C C15G, the self-cleavage was 0.11.

Turning to A36U G49U, the self-cleavage stood at 0.17.

For A36U G49A, the self-cleavage amounted to 0.19.

For A36U G49C, the self-cleavage was 0.07.

A36U G23U: the self-cleavage was determined as 0.18.

Regarding A36U G23C, the self-cleavage was 0.05.

A36U G23A: the self-cleavage was 0.72.

Take U37C: the self-cleavage is 1.04.

As to U37A, the self-cleavage was 0.79.

In the case of U37G, the self-cleavage was 1.03.

Regarding A38C A8C, the self-cleavage was 0.07.

As to A38C A8U, the self-cleavage was found to be 0.28.

In the case of A38C A8G, the self-cleavage was found to be 0.53.

Take A36U C21U: the self-cleavage was determined as 1.04.

As to A36U C21A, the self-cleavage was determined as 0.91.

On to A36U C21G, for which the self-cleavage turned out to be 0.1.

As for A38C G35U, the self-cleavage turned out to be 0.86.

Take A38C G35C: the self-cleavage is 0.36.

As to A38C G35A, the self-cleavage came to 0.84.

Consider A36U U24G, for which the self-cleavage came out at 0.03.

As to A36U U24C, the self-cleavage was found to be 0.45.

For A36U U24A, the self-cleavage came out at 0.27.

As for A36U A7C, the self-cleavage came out at 0.04.

Regarding A36U A7U, the self-cleavage came out at 0.07.

In the case of A36U A7G, the self-cleavage worked out at 0.38.

On to A38C C20A, for which the self-cleavage was determined as 0.86.

Regarding A38C C20U, the self-cleavage was found to be 0.95.

As to A38C C20G, the self-cleavage is 0.09.

As for A36G G53C, the self-cleavage came to 0.13.

For A36G G53U, the self-cleavage is 0.61.

In the case of A36G G53A, the self-cleavage was found to be 0.95.

On to A38C G30A, for which the self-cleavage was 0.05.

On to A38C G30U, for which the self-cleavage was 0.03.

Regarding A38C G30C, the self-cleavage came out at 0.05.

Take A38G: the self-cleavage amounted to 1.01.

Regarding A38C, the self-cleavage stood at 1.02.

On to A36U C20G, for which the self-cleavage turned out to be 0.19.

As to A36U C20U, the self-cleavage was 0.99.

For the variant A36U C20A, the self-cleavage worked out at 0.82.

On to A36U G35C, for which the self-cleavage is 0.82.

For the variant A36U G35U, the self-cleavage worked out at 1.04.

A36U G35A: the self-cleavage was 0.92.

In the case of U37A U43G, the self-cleavage was 0.43.

Turning to U37A U43A, the self-cleavage amounted to 0.76.

Consider U37A U43C, for which the self-cleavage came out at 0.44.

Take A36U C25U: the self-cleavage turned out to be 0.92.

On to A36U C25A, for which the self-cleavage is 0.12.

Regarding A36U C25G, the self-cleavage was 0.1.

As to A38C A7C, the self-cleavage was 0.05.

With A38C A7U, the self-cleavage stood at 0.08.

For the variant A38C A7G, the self-cleavage was 0.22.

Regarding A36U C27U, the self-cleavage worked out at 0.28.

A36U C27A: the self-cleavage turned out to be 0.29.

As to A36U C27G, the self-cleavage amounted to 0.09.

Turning to A36U, the self-cleavage was determined as 1.03.

For A36U A39U, the self-cleavage was determined as 0.91.

Consider A36U A39C, for which the self-cleavage is 0.99.

A36U A39G: the self-cleavage came out at 0.98.

On to A36U G45A, for which the self-cleavage was determined as 0.46.

Take A36U G45C: the self-cleavage turned out to be 0.05.

Take A36U G45U: the self-cleavage is 0.13.

Regarding A38C C27U, the self-cleavage worked out at 0.18.

For A38C C27A, the self-cleavage stood at 0.18.

With A38C C27G, the self-cleavage is 0.06.

In the case of A36G U18G, the self-cleavage was 0.85.

On to A36G U18A, for which the self-cleavage came out at 0.98.

Turning to A36G U18C, the self-cleavage was found to be 0.98.

In the case of A36U C15A, the self-cleavage was determined as 0.51.

Regarding A36U C15U, the self-cleavage amounted to 0.31.

Consider A36U C15G, for which the self-cleavage was 0.4.

A36G G19C: the self-cleavage was 0.13.

For the variant A36G G19U, the self-cleavage turned out to be 0.99.

On to A38G A7U, for which the self-cleavage was 0.08.

A38G A7G: the self-cleavage amounted to 0.31.

For the variant A38G A7C, the self-cleavage was 0.06.

As for A36U G51A, the self-cleavage worked out at 0.84.

Consider A36U G51U, for which the self-cleavage amounted to 0.52.

In the case of A36U G51C, the self-cleavage turned out to be 0.16.

A36U U43C: the self-cleavage amounted to 0.38.

For A36U U43A, the self-cleavage stood at 0.99.

As for A36U U43G, the self-cleavage worked out at 0.64.

For the variant A36U G13A, the self-cleavage turned out to be 0.14.

For A36U G13C, the self-cleavage was 0.03.

In the case of A36U G13U, the self-cleavage worked out at 0.03.
